Assay results from ChEMBL document CHEMBL4706506 (Eur J Med Chem, 2020).

Tests used:
HeLa = assay: Antiproliferative activity against human HeLa cells assessed as inhibition of cell proliferation measured after 48 hrs by CCK-8 assay; type: functional, cell-based
Method in brief: (§1)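 RPMI-1640 with 10% FBS, 37 °C, 5% CO2. Cells seeded at 1-3 × 10^4/well and exposed to 0.00098–64 μM (nine 4-fold steps) or 0.1% DMSO vehicle for 48 h. CCK-8 then added for 4 h; absorbance read at 450 nm. IC50 taken from dose–response curves; mean ± SD of three independent experiments.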

MCF7 = assay: Antiproliferative activity against human MCF7 cells assessed as inhibition of cell proliferation measured after 48 hrs by CCK-8 assay; type: functional, cell-based; details: MCF7, 48 h
A549 = assay: Antiproliferative activity against human A549 cells assessed as inhibition of cell proliferation measured after 48 hrs by CCK-8 assay; type: functional, cell-based; details: A549, 48 h; method in brief: as §1
HCT-116 = assay: Antiproliferative activity against human HCT-116 cells assessed as inhibition of cell proliferation measured after 48 hrs by CCK-8 assay; type: functional, cell-based; details: HCT-116, 48 h; method in brief: as §1
B16-F0 = assay: Antiproliferative activity against mouse B16-F0 cells assessed as inhibition of cell proliferation measured after 48 hrs by CCK-8 assay; type: functional, cell-based; details: B16F0, 48 h; method in brief: as §1
[1] = Metabolic stability in human liver microsomes assessed as half life in presence of NADPH at 0.5 uM measured after 4 hrs by LC/MS method; type: ADME, Microsome
[2] = Metabolic stability in mouse liver microsomes assessed as half life in presence of NADPH at 0.5 uM measured after 4 hrs by LC/MS method; type: ADME, Microsome

Row | Compound | IC50 (HeLa) | IC50 (MCF7) | IC50 (A549) | IC50 (HCT-116) | IC50 (B16-F0) | half-life at 0.5 µM [1] | half-life at 0.5 µM [2]
1 | COc1cc(-c2ccnc3cc(-c4ccc(F)cc4)nn23)cc(OC)c1OC | 5840 nM | 1280 nM | 3800 nM | 5030 nM | 4540 nM | – | –
2 | COc1ccc(-c2cc3nccc(-c4cc(OC)c(OC)c(OC)c4)n3n2)cc1[N+](=O)[O-] | > 10000 nM | > 10000 nM | > 10000 nM | > 10000 nM | > 10000 nM | – | –
3 | COc1cc(-c2ccnc3cc(-c4cn(CO)c5ccccc45)nn23)cc(OC)c1OC | 103 nM | 19 nM | 167 nM | 128 nM | 93 nM | – | –
4 | C=Cc1ccc(-c2cc3nccc(-c4cc(OC)c(OC)c(OC)c4)n3n2)cc1 | 882 nM | 193 nM | 1030 nM | 1060 nM | 788 nM | – | –
5 | COc1cc(-c2ccnc3cc(-c4ccc5ccn(C)c5c4)nn23)cc(OC)c1OC | 187 nM | 74 nM | 829 nM | 1040 nM | 657 nM | – | –
6 | COc1cc(-c2cc3nccc(-c4cc(OC)c(OC)c(OC)c4)n3n2)cc(OC)c1OC | > 10000 nM | > 10000 nM | > 10000 nM | > 10000 nM | > 10000 nM | – | –
7 | COc1cc(-c2ccnc3cc(-c4ccc(Cl)cc4)nn23)cc(OC)c1OC | 1490 nM | 2320 nM | 3060 nM | 3340 nM | 4090 nM | – | –
8 | COc1cc(-c2cc3nccc(-c4c[nH]c5ccccc45)n3n2)cc(OC)c1OC | > 10000 nM | > 10000 nM | > 10000 nM | > 10000 nM | > 10000 nM | – | –
9 | COc1cc(-c2ccnc3cc(-c4ccccc4)nn23)cc(OC)c1OC | 458 nM | 254 nM | 208 nM | 3880 nM | 4730 nM | – | –
10 | COc1cc(-c2ccnc3cc(-c4cccc(C)c4)nn23)cc(OC)c1OC | 4230 nM | 1080 nM | 5730 nM | 6150 nM | 2220 nM | – | –
11 | COc1ccc(-c2cc3nccc(-c4cc(OC)c(OC)c(OC)c4)n3n2)cc1 | 373 nM | 125 nM | 376 nM | 404 nM | 1400 nM | – | –
12 | COc1cc(-c2ccnc3cc(-c4ccc5cc[nH]c5c4)nn23)cc(OC)c1OC | 125 nM | 23 nM | 170 nM | 187 nM | 55 nM | – | –
13 | COc1cc(-c2ccnc3c(-c4c[nH]c5ccccc45)cnn23)cc(OC)c1OC | > 10000 nM | > 10000 nM | > 10000 nM | > 10000 nM | > 10000 nM | – | –
14 | COc1cc(-c2ccnc3cc(-c4cccc(C#N)c4)nn23)cc(OC)c1OC | > 10000 nM | > 10000 nM | > 10000 nM | > 10000 nM | > 10000 nM | – | –
15 | COc1cc(-c2ccnc3cc(-c4cn(C(=O)OC(C)(C)C)c5ccccc45)nn23)cc(OC)c1OC | 3770 nM | 268 nM | 2060 nM | 5720 nM | 3070 nM | – | –
16 | CCn1c2ccccc2c2cc(-c3cc4nccc(-c5cc(OC)c(OC)c(OC)c5)n4n3)ccc21 | 160 nM | 242 nM | 643 nM | 1530 nM | 1800 nM | – | –
17 | COc1cc(-c2ccnc3cc(-c4cnn(C)c4)nn23)cc(OC)c1OC | 1830 nM | 274 nM | 1150 nM | 2110 nM | 1240 nM | – | –
18 | COc1cc(-c2ccnc3cc(-c4c[nH]c5ccccc45)nn23)cc(OC)c1OC | 195 nM | 85 nM | 29 nM | 35 nM | 40 nM | – | –
19 | COc1cc(-c2ccnc3cc(-c4ccc(C(F)(F)F)cc4)nn23)cc(OC)c1OC | 1840 nM | 2440 nM | 2070 nM | 1860 nM | 1770 nM | – | –

Now from value to compound:

Row | IC50 (HeLa) | IC50 (MCF7) | IC50 (A549) | IC50 (HCT-116) | IC50 (B16-F0) | half-life at 0.5 µM [1] | half-life at 0.5 µM [2] | Compound
20 | 378 nM | 44 nM | 1100 nM | 2050 nM | 702 nM | – | – | COc1cc(-c2ccnc3cc(-c4ccc(N(C)C)cc4)nn23)cc(OC)c1OC
21 | 241 nM | 26 nM | 272 nM | 261 nM | 391 nM | – | – | COc1cc(-c2ccnc3cc(-c4ccc(C)c(C)c4)nn23)cc(OC)c1OC
22 | > 10000 nM | > 10000 nM | > 10000 nM | > 10000 nM | > 10000 nM | – | – | COc1cc(-c2ccnc3cc(-c4ccc(N5CCOCC5)cc4)nn23)cc(OC)c1OC
23 | 5210 nM | 4580 nM | 3520 nM | 2160 nM | 4780 nM | – | – | Cn1ccc2cc(-c3cc4nccc(-c5ccc(F)cc5)n4n3)ccc21
24 | 399 nM | 95 nM | 1340 nM | 762 nM | 185 nM | – | – | COc1cc(-c2ccnc3cc(-c4cn(C)c5ccccc45)nn23)cc(OC)c1OC
25 | 97 nM | 279 nM | 233 nM | 2440 nM | 1470 nM | – | – | COc1cc(-c2ccnc3cc(-c4ccc5c(cnn5C)c4)nn23)cc(OC)c1OC
26 | > 10000 nM | > 10000 nM | > 10000 nM | > 10000 nM | > 10000 nM | – | – | CCOC(=O)c1ccc(-c2cc3nccc(-c4cc(OC)c(OC)c(OC)c4)n3n2)cc1
27 | 456 nM | 1070 nM | 1100 nM | 861 nM | 1090 nM | – | – | COc1cc(-c2ccnc3cc(-c4ccc(CO)cc4)nn23)cc(OC)c1OC
28 | 1810 nM | 5230 nM | 4100 nM | 4390 nM | 3930 nM | – | – | COc1cc(-c2ccnc3cc(-c4ccc(C(C)=O)cc4)nn23)cc(OC)c1OC
29 | 283 nM | 27 nM | 138 nM | 251 nM | 88 nM | – | – | COc1ccc(-c2cc3nccc(-c4cc(OC)c(OC)c(OC)c4)n3n2)cc1N
30 | 236 nM | 183 nM | 545 nM | 2840 nM | 3950 nM | – | – | COc1ccc(-c2cc3nccc(-c4cc(OC)c(OC)c(OC)c4)n3n2)cc1F
31 | > 10000 nM | > 10000 nM | > 10000 nM | > 10000 nM | > 10000 nM | – | – | Cc1ccc(-c2cc3nccc(-c4ccc(F)cc4)n3n2)cc1
32 | – | – | – | – | – | 17 min | < 5 min | COc1cc(C(=O)c2csc(-c3ccccc3)n2)cc(OC)c1OC
33 | > 10000 nM | > 10000 nM | > 10000 nM | > 10000 nM | > 10000 nM | – | – | COc1cc(-c2ccnc3cc(-c4ccc(C(C)(C)C)cc4)nn23)cc(OC)c1OC
